{"source": "paper PMC4137986", "about": "(Chemical Research in Toxicology, 2014)", "key": {"P450 1A1 [1]": {"target": "T1, P450 1A1 (Homo sapiens, UniProt P04798)", "T1 sequence (P04798 1-512)": "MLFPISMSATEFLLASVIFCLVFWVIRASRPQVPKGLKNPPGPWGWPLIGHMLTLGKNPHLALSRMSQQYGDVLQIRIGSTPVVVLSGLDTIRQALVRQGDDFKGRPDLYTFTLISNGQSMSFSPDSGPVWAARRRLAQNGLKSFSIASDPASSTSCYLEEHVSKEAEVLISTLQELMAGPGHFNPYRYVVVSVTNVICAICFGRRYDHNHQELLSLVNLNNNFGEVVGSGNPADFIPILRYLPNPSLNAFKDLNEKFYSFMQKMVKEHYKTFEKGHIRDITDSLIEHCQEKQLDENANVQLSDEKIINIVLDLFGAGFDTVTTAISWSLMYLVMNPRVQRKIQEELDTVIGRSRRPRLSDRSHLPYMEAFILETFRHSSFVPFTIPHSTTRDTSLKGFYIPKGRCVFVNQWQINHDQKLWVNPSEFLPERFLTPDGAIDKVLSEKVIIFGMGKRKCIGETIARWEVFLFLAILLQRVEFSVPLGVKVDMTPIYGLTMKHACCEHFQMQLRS", "experiment": "P450 1A1-dependent deethylation of resorufin ethyl ether", "format": "biochemical"}, "P450 2B1": {"target": "T2, P450 2B1 (Rattus norvegicus, UniProt P00176)", "T2 sequence (P00176 1-491)": "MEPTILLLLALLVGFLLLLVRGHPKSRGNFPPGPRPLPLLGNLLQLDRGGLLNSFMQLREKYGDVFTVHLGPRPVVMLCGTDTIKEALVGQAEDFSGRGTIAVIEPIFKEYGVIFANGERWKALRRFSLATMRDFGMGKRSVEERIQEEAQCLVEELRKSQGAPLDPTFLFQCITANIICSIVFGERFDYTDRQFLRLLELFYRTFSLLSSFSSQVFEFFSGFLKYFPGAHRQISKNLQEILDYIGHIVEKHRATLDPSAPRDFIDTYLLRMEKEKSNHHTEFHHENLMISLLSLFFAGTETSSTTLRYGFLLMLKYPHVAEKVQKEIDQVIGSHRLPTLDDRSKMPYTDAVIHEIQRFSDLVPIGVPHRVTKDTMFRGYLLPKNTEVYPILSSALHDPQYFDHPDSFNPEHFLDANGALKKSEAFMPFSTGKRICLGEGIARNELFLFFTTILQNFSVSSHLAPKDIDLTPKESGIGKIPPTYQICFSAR", "experiment": "P450 2B1-dependent depentylation of resorufin pentyl ether", "format": "biochemical", "outline": "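Rat P450 2B1 microsomes (5 nM final) were used in 0.1 M potassium phosphate pH 7.6 with MgCl2, with 5 μM resorufin pentyl ether in DMSO. Reactions were started with an NADPH-regenerating system (NADP+, glucose 6-phosphate, G6PDH) and run at 37 °C. Resorufin formation was followed continuously at ex 535/em 585 nm.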"}, "P450 1A1 [2]": {"target": "T1, P450 1A1", "experiment": "Time-dependent inhibition kinetics of P450 1A1", "format": "biochemical", "settings": "for time-dependent inhibition of P450 1A1 (type of inhibition): time-course curves; for kinact: read-out: limiting kinact", "outline": "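Human P450 1A1 microsomes (1.6 nM) were used with 5 μM resorufin ethyl ether in pH 7.6 phosphate buffer, with the NADPH-regenerating system added to start the reaction at 37 °C. Product was monitored continuously for 6 min at several inhibitor concentrations. Progress curves were fitted to second-order polynomials, and their derivatives gave activity over time. Semilog plots gave t1/2 (0.693/kinact), and KI and limiting kinact came from Kitz–Wilson plots (1/kinact vs 1/[I]).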"}, "P450 1A1 [3]": {"target": "T1, P450 1A1", "experiment": "NADPH-dependency assay", "format": "biochemical", "settings": "for NADPH-dependency of the inhibition of P450 1A1: 5 min preincubation with vs without NADPH", "outline": "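Human P450 1A1 microsomes (1.6 nM final) were used in 0.1 M potassium phosphate pH 7.6 with MgCl2, with inhibitor in DMSO at 0.00625 or 0.1 μM. Preincubation was 5 min at 37 °C either with an NADPH-regenerating system, then started with 5 μM resorufin ethyl ether, or without NADPH, then started with regenerating system plus substrate. Resorufin time-course was read at ex 535/em 585 nm, 37 °C.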"}, "P450 1A2 over P450 1A1": {"target": "T3, P450 1A2 over P450 1A1 (Homo sapiens, UniProt P05177)", "T3 sequence (P05177 1-516)": "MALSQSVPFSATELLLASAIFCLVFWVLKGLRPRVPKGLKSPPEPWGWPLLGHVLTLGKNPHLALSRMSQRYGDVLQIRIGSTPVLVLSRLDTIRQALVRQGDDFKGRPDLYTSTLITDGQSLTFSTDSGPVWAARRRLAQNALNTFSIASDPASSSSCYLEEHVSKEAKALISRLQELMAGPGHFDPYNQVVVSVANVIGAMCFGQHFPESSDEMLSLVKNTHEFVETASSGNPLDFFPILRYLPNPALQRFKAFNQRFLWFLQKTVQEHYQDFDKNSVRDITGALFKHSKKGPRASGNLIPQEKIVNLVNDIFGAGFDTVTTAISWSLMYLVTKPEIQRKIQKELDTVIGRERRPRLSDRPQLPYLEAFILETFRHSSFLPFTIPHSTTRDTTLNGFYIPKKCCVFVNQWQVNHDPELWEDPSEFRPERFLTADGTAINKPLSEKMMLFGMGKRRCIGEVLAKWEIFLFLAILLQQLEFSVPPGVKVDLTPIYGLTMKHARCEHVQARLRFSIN", "experiment": "P450 1A2-dependent demethylation of resorufin methyl ether", "format": "biochemical", "settings": "human, recombinant human CYP1A1 and CYP1A2 supersomes, pH 7.6"}, "P450 1A2": {"target": "T4, P450 1A2 (Homo sapiens, UniProt P05177)", "T4 sequence (P05177 1-516)": "T3 sequence (P05177 1-516)", "experiment": "P450 1A2-dependent demethylation of resorufin methyl ether", "format": "biochemical"}, "P450 1A1 over P450 1A2": {"target": "T5, P450 1A1 over P450 1A2 (Homo sapiens, UniProt P04798)", "T5 sequence (P04798 1-512)": "T1 sequence (P04798 1-512)", "experiment": "P450 1A1-dependent deethylation of resorufin ethyl ether", "format": "biochemical", "settings": "human, recombinant human CYP1A1 and CYP1A2 supersomes, pH 7.6"}, "P450 1A1 [4]": {"target": "T1, P450 1A1", "settings": "read-out: Ki of well-known P450 1A1 inhibitors; cited from earlier work"}}, "note": "Entries after “also recorded” stand apart in the source; their conditions may differ. Read-outs that look alike come from different tables or passages of the source."}
{"smiles": "C#Cc1ccccc1-c1cc(=O)c2ccccc2o1", "note": "[2′EF, 2′-Ethynylflavone]", "values": [{"measurement": "Ki", "setting": "P450 1A1 [1]", "result": 1640, "unit": "nM"}, {"measurement": "Ki", "setting": "P450 2B1", "result": 15700, "unit": "nM"}, {"measurement": "time-dependent inhibition of P450 1A1 (type of inhibition)", "setting": "P450 1A1 [2]", "result": "only a competitive inhibitor"}, {"measurement": "NADPH-dependency of the inhibition of P450 1A1", "setting": "P450 1A1 [3]", "result": "does not NADPH-dependently inhibit P450 1A1"}, {"measurement": "effect of 5 min preincubation with NADPH on P450 1A1 activity", "setting": "P450 1A1 [3]; inhibitor 0.1 μM", "result": "slight influence on enzymatic activity"}, {"measurement": "selectivity ratio at 6 min", "setting": "P450 1A2 over P450 1A1", "result": 7.2}, {"measurement": "Ki", "setting": "P450 1A2", "result": 230, "unit": "nM"}]}
{"smiles": "C#Cc1cccc(-c2cc(=O)c3ccccc3o2)c1", "note": "[3′EF, 3′-Ethynylflavone]", "values": [{"measurement": "Ki", "setting": "P450 1A1 [2]", "result": "53 ± 7", "unit": "nM"}, {"measurement": "kinact", "setting": "P450 1A1 [2]", "result": 0.00767, "unit": "s⁻¹"}, {"measurement": "time-dependent inhibition of P450 1A1 (type of inhibition)", "setting": "P450 1A1 [2]", "result": "time- and concentration-dependently inhibit P450 1A1"}, {"measurement": "NADPH-dependency of the inhibition of P450 1A1", "setting": "P450 1A1 [3]", "result": "exhibit NADPH-dependency"}, {"measurement": "effect of 5 min preincubation with NADPH on P450 1A1 activity", "setting": "P450 1A1 [3]; inhibitor 0.00625 μM", "result": "complete inhibition; also recorded: completely subvert the enzymatic activity"}]}
{"smiles": "C#Cc1ccc(-c2cc(=O)c3ccccc3o2)cc1", "note": "[4′EF, 4′-Ethynylflavone]", "values": [{"measurement": "selectivity ratio at 6 min", "setting": "P450 1A1 over P450 1A2", "result": 85}, {"measurement": "Ki", "setting": "P450 1A1 [2]", "result": "56 ± 14", "unit": "nM"}, {"measurement": "kinact", "setting": "P450 1A1 [2]", "result": 0.0055, "unit": "s⁻¹"}, {"measurement": "time-dependent inhibition of P450 1A1 (type of inhibition)", "setting": "P450 1A1 [2]", "result": "time- and concentration-dependently inhibit P450 1A1"}, {"measurement": "NADPH-dependency of the inhibition of P450 1A1", "setting": "P450 1A1 [3]", "result": "exhibit NADPH-dependency"}, {"measurement": "effect of 5 min preincubation with NADPH on P450 1A1 activity", "setting": "P450 1A1 [3]; inhibitor 0.00625 μM", "result": "complete inhibition"}, {"measurement": "Ki", "setting": "P450 1A2", "result": 3260, "unit": "nM"}]}
{"smiles": "C#Cc1cccc2oc(-c3ccccc3)cc(=O)c12", "note": "[5EF, 5-Ethynylflavone]", "values": [{"measurement": "Ki", "setting": "P450 1A1 [1]", "result": 1230, "unit": "nM"}, {"measurement": "Ki", "setting": "P450 1A1 [2]", "result": "510 ± 90", "unit": "nM"}, {"measurement": "kinact", "setting": "P450 1A1 [2]", "result": 0.0011, "unit": "s⁻¹"}, {"measurement": "time-dependent inhibition of P450 1A1 (type of inhibition)", "setting": "P450 1A1 [2]", "result": "time- and concentration-dependently inhibit P450 1A1"}, {"measurement": "NADPH-dependency of the inhibition of P450 1A1", "setting": "P450 1A1 [3]", "result": "exhibit NADPH-dependency"}, {"measurement": "effect of 5 min preincubation with NADPH on P450 1A1 activity", "setting": "P450 1A1 [3]; inhibitor 0.1 μM", "result": "considerable inhibition"}]}
{"smiles": "C#Cc1ccc2oc(-c3ccccc3)cc(=O)c2c1", "note": "[6EF, 6-Ethynylflavone]", "values": [{"measurement": "selectivity ratio at 6 min", "setting": "P450 1A1 over P450 1A2", "result": 177}, {"measurement": "Ki", "setting": "P450 1A1 [1]", "result": 35, "unit": "nM"}, {"measurement": "Ki", "setting": "P450 1A1 [2]", "result": "43 ± 8", "unit": "nM"}, {"measurement": "kinact", "setting": "P450 1A1 [2]", "result": 0.0055, "unit": "s⁻¹"}, {"measurement": "time-dependent inhibition of P450 1A1 (type of inhibition)", "setting": "P450 1A1 [2]", "result": "time- and concentration-dependently inhibit P450 1A1"}, {"measurement": "NADPH-dependency of the inhibition of P450 1A1", "setting": "P450 1A1 [3]", "result": "exhibit NADPH-dependency"}, {"measurement": "effect of 5 min preincubation with NADPH on P450 1A1 activity", "setting": "P450 1A1 [3]; inhibitor 0.00625 μM", "result": "complete inhibition"}, {"measurement": "Ki", "setting": "P450 1A2", "result": 6200, "unit": "nM"}]}
{"smiles": "C#Cc1ccc2cc(-c3ccccc3)c(=O)oc2c1", "note": "[7E3PC, 7-ethynyl-3-phenylcoumarin, reference compound]", "values": [{"measurement": "Ki", "setting": "P450 1A1 [1]", "result": 740, "unit": "nM"}]}
{"smiles": "C#Cc1ccc2c(=O)cc(-c3ccccc3)oc2c1", "note": "[7EF, 7-Ethynylflavone]", "values": [{"measurement": "Ki", "setting": "P450 1A1 [2]", "result": "35 ± 12", "unit": "nM"}, {"measurement": "kinact", "setting": "P450 1A1 [2]", "result": 0.007, "unit": "s⁻¹"}, {"measurement": "time-dependent inhibition of P450 1A1 (type of inhibition)", "setting": "P450 1A1 [2]", "result": "time- and concentration-dependently inhibit P450 1A1"}, {"measurement": "NADPH-dependency of the inhibition of P450 1A1", "setting": "P450 1A1 [3]", "result": "exhibit NADPH-dependency"}, {"measurement": "effect of 5 min preincubation with NADPH on P450 1A1 activity", "setting": "P450 1A1 [3]; inhibitor 0.00625 μM", "result": "complete inhibition; also recorded: completely subvert the enzymatic activity"}]}
{"smiles": "c1cc2ccc3cccc4ccc(c1)c2c34", "note": "[pyrene]", "values": [{"measurement": "Ki", "setting": "P450 1A1 [4]", "result": "~40", "unit": "nM"}]}
{"smiles": "O=c1cc(-c2ccccc2)oc2c1ccc1ccccc12", "note": "[αNF, α-naphthoflavone]", "values": [{"measurement": "Ki", "setting": "P450 1A1 [4]", "result": "~40", "unit": "nM"}]}
